Assay results taken from ChEMBL document CHEMBL1156265, “Furo[2,3-b]pyridine-based cannabinoid-1 receptor inverse agonists: synthesis and biological evaluation. Part 1” (Bioorg Med Chem Lett, 2010).
Activity calls are given as the source filed them. No cut-off for these calls is given here.

Columns and labels:
Cytochrome P450 3A4 = Cytochrome P450 3A4 (Homo sapiens, UniProt P08684); assay: Inhibition of CYP3A4; format: ADME
In short: (§1)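 Inhibition of cytochrome P450 isoforms CYP3A4, CYP2C9, CYP2D6, CYP2C19 and CYP1A2, reported as IC50 in µM.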

Cytochrome P450 2D6 = Cytochrome P450 2D6 (Homo sapiens, UniProt P10635); assay: Inhibition of CYP2D6; format: ADME; in short: as §1
Chain of Cytochrome P450 2D6 (P10635 whole entry): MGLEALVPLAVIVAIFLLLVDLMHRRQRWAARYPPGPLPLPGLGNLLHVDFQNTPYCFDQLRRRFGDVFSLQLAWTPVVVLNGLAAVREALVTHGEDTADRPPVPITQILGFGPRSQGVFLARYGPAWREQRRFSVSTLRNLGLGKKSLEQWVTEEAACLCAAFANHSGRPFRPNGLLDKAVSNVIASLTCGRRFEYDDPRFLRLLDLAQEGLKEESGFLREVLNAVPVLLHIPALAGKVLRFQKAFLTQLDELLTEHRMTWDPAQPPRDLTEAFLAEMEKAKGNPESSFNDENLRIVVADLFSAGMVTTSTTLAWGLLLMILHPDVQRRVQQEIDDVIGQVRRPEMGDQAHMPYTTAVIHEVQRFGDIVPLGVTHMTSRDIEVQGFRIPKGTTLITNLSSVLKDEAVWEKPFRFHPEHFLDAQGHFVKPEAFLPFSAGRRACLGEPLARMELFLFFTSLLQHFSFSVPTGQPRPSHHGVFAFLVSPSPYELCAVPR

Rattus norvegicus [1] = assay: Suppression of cumulative food intake in rat at 1 mg/kg, po relative to control; format: functional
In short: (§2)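 Chronic study in diet-induced obese rats with daily oral dosing at 1 mg/kg (for some compounds 0.1 and 0.3 mg/kg as well). Body weight change and cumulative food intake suppression were measured relative to vehicle. The 14-day study ended 18 h after the day-14 dose; one study ended on day 13.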

Canis familiaris [2] = assay: Plasma concentration in anesthetized dog at up to 10 mg/kg, iv measured at the end of infusion; format: ADME, organism-based, Canis lupus familiaris; design: dose 10 mg/kg, route intravenous; settings: in vivo
In short: (§3)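 Anesthetized dogs received a cumulative IV infusion of 1, 3 and 10 mg/kg, each dose infused over 30 min. Mean arterial pressure, heart rate and ECG intervals including QTc were compared with vehicle-treated animals. Plasma drug level was measured at the end of infusion.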

Cytochrome P450 1A2 = target: T1, Cytochrome P450 1A2 (Homo sapiens, UniProt P05177); assay: Inhibition of CYP1A2; format: ADME; in short: as §1
T1 sequence (P05177 whole entry): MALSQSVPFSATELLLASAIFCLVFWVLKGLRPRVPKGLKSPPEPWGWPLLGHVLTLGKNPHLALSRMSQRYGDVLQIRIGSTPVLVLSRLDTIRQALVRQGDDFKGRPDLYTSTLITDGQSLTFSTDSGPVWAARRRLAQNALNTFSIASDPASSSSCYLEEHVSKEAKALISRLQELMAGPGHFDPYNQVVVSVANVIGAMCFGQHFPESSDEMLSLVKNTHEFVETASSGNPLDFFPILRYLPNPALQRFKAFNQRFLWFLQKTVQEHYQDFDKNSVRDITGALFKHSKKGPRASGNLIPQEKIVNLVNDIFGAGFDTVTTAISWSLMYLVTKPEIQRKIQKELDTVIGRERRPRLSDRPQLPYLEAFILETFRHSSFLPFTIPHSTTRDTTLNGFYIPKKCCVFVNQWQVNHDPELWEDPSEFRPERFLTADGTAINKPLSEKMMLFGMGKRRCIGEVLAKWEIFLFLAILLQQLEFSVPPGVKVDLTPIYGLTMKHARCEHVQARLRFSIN

[3] = Bioavailability in dog; format: ADME, organism-based, Canis lupus familiaris; settings: in vivo
In short: (§4)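 PK in dog and rhesus macaque. Bioavailability, plasma clearance (mL/min/kg) and terminal half-life derived from plasma drug levels.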

[4] = target: Voltage-gated inwardly rectifying potassium channel KCNH2 (Homo sapiens, UniProt Q12809); assay: Inhibition of human ERG potassium channel
Chain of Voltage-gated inwardly rectifying potassium channel KCNH2 (Q12809 whole entry): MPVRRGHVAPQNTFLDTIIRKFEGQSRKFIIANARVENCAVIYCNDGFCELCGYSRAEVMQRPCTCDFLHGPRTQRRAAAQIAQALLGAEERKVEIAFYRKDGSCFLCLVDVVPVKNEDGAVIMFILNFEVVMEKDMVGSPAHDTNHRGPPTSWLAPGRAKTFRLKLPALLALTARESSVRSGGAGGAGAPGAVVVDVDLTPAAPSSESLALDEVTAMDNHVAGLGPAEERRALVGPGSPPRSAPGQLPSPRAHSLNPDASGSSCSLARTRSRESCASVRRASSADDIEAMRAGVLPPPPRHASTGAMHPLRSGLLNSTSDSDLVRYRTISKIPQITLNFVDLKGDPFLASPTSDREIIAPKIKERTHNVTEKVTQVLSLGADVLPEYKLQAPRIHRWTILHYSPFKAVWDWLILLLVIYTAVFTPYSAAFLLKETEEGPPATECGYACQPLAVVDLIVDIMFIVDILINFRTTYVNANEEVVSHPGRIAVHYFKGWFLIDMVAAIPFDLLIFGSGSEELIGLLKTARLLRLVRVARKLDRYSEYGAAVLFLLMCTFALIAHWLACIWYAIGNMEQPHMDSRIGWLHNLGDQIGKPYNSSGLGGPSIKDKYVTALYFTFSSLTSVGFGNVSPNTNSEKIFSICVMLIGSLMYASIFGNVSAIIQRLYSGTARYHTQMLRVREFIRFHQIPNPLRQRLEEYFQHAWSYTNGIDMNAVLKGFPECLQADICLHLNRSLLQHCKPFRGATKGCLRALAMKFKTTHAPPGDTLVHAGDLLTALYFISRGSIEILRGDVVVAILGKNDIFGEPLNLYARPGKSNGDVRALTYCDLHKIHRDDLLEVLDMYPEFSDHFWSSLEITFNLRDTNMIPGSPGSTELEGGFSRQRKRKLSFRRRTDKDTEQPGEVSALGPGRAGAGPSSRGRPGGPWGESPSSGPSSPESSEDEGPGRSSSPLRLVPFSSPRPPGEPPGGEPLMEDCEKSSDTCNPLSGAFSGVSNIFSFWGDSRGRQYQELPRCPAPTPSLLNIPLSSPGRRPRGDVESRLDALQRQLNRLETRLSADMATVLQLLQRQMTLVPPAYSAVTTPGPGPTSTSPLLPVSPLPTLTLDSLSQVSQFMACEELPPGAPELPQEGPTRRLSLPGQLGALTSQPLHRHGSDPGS

[5] = Plasma clearance in dog; format: ADME, organism-based, Canis lupus familiaris; in short: as §4
[6] = Half life in rat; format: ADME, organism-based; settings: in vivo
Canis familiaris [7] = assay: Toxicity in anesthetized dog assessed as change in mean arterial pressure up to 10 mg/kg, iv relative to control; format: organism-based, Canis lupus familiaris, Artery; design: dose 10 mg/kg, route intravenous; settings: in vivo; in short: as §3
[8] = Drug level in rat brain at 1 mg/kg, iv after 4 hrs; format: ADME, organism-based; design: dose 1 mg/kg, route intravenous; settings: read-out: Drug uptake
Cytochrome P450 2C19 = Cytochrome P450 2C19 (Homo sapiens, UniProt P33261); assay: Inhibition of CYP2C19; format: ADME; in short: as §1
Chain of Cytochrome P450 2C19 (P33261 whole entry): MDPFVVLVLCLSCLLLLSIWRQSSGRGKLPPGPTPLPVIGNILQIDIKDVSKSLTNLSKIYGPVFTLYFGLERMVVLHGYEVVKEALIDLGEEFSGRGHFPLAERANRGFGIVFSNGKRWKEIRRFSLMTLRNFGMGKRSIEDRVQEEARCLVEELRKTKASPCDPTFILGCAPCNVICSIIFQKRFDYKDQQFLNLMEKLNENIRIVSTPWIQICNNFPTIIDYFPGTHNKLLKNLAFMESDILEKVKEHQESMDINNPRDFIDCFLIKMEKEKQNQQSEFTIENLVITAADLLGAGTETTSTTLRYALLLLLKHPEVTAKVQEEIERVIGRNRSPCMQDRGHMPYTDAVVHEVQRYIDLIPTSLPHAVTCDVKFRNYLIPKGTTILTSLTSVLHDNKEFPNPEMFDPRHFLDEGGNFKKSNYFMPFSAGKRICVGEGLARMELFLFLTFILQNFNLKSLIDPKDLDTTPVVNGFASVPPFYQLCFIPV

Rattus norvegicus [9] = assay: Toxicity in Sprague-Dawley rat at 30 mg/kg, po by rotarod test; format: organism-based; design: dose 30 mg/kg, route oral; settings: in vivo
In short: (§5)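 Male Sprague Dawley rats dosed orally at 30 mg/kg. Motor coordination assessed on rotarod, with plasma and brain drug levels measured.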

[10] = Ratio of drug level in brain to plasma in rat at 1 mg/kg, iv after 4 hrs; format: ADME, organism-based; design: dose 1 mg/kg, route intravenous
Rattus norvegicus [11] = assay: Reduction of body weight in DIO rat assessed as weight change at 1 mg/kg, po after 2 weeks; format: functional, organism-based; design: dose 1 mg/kg
In short: (§6)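 DIO rats were dosed orally once daily for 2 weeks at 0.1, 0.3 or 1 mg/kg. Body weight change (g) was compared with vehicle, and the study ended 18 h after the day-14 dose.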

[12] = Plasma clearance in rhesus monkey; format: ADME, organism-based, Macaca mulatta; in short: as §4
Rattus norvegicus [13] = assay: Suppression of food intake in DIO rat at 1 mg/kg, po measured 18 hrs post dose on day 14 relative to control
Rattus norvegicus [14] = assay: Suppression of food intake in DIO rat at 1 mg/kg, po relative to control; format: functional
In short: (§7)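 Acute study in diet-induced obese rats. A single oral dose was given and rats were monitored for 18 h. Food intake suppression and body weight change were measured relative to vehicle-treated controls.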

[15] = Plasma clearance in rat; format: ADME, organism-based
Brain [16] = assay: Drug level in CD1 mouse brain at 30 mg/kg, po; format: ADME, organism-based; design: dose 30 mg/kg, route oral; settings: in vivo, read-out: Drug uptake
[17] = Metabolic stability in rat urine assessed as compound recovery at 1 mg/kg; format: ADME, organism-based; design: dose 1 mg/kg; settings: read-out: Activity
In short: (§8)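 Radioactivity excreted in bile and urine measured as percent of dose.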

Cytochrome P450 2C9 = Cytochrome P450 2C9 (Homo sapiens, UniProt P11712); assay: Inhibition of CYP2C9; format: ADME; in short: as §1
Chain of Cytochrome P450 2C9 (P11712 whole entry): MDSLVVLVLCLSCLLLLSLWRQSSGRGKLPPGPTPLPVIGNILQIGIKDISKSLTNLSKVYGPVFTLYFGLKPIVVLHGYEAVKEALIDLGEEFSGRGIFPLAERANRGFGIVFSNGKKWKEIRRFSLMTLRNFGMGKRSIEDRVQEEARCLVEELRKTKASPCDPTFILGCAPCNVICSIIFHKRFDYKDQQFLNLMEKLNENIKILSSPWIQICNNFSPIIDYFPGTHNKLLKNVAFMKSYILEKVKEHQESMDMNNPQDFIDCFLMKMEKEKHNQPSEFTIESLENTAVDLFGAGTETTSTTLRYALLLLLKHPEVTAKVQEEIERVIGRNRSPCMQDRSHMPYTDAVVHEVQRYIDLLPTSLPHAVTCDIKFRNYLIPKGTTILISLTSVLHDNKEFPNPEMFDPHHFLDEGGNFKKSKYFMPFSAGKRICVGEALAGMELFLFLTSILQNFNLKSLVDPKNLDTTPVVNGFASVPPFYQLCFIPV

Rattus norvegicus [18] = assay: Reduction of body weight in DIO rat assessed as weight change at 1 mg/kg, po daily measured 18 hrs post dose on day 14; format: functional; in short: as §2
[19] = Drug level in rat plasma at 1 mg/kg, iv after 4 hrs; format: ADME, organism-based; design: dose 1 mg/kg, route intravenous; settings: read-out: Drug uptake
Canis familiaris [20] = assay: Toxicity in anesthetized dog assessed as change in ECG intervals up to 10 mg/kg, iv relative to control; format: organism-based, Canis lupus familiaris; design: dose 10 mg/kg, route intravenous; settings: in vivo; in short: as §3
Canis familiaris [21] = assay: Toxicity in anesthetized dog assessed as change in heart rate up to 10 mg/kg, iv relative to control; format: organism-based, Canis lupus familiaris; design: dose 10 mg/kg, route intravenous; settings: in vivo; in short: as §3
Plasma [22] = assay: Drug level in CD1 mouse plasma at 100 mg/kg, po; format: ADME, organism-based; design: dose 100 mg/kg, route oral; settings: in vivo, read-out: Drug uptake
Mus musculus [23] = assay: Toxicity in CD1 mouse assessed as ataxia at 100 mg/kg, po; format: organism-based; design: dose 100 mg/kg, route oral; settings: in vivo
Plasma [24] = assay: Drug level in CD1 mouse plasma at 30 mg/kg, po; format: ADME, organism-based; design: dose 30 mg/kg, route oral; settings: in vivo, read-out: Drug uptake
[25] = Half life in rhesus monkey; format: ADME, organism-based, Macaca mulatta; settings: in vivo; in short: as §4
Rattus norvegicus [26] = assay: Reduction of body weight in DIO rat assessed as weight change at 0.1 mg/kg, po after 2 weeks; format: functional, organism-based; design: dose 0.1 mg/kg; in short: as §6
Rattus norvegicus [27] = assay: Reduction of body weight in DIO rat assessed as weight change at 0.3 mg/kg, po after 2 weeks; format: functional, organism-based; design: dose 0.3 mg/kg; in short: as §6
[28] = Inhibition of rat GABAA receptor
In short: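 Rat GABA_A ligand-gated ion-channel binding, run within a 175-assay radioligand binding and enzymatic screening panel. IC50 estimated.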

[29] = Bioavailability in rat; format: ADME, organism-based; settings: in vivo
Mus musculus [30] = assay: Reduction of body weight in Cnr1+/+ C57BL/6 mouse at 1 mg/kg, po measured for 18 hrs; format: functional
In short: (§9)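 The overnight food intake study used ad libitum fed male mice aged 14–16 weeks, Cnr1+/+ (n = 10) and Cnr1−/− (n = 7). Mice received a single oral dose of 1 mg/kg. Food intake and body weight change were measured over 18 h relative to vehicle-treated mice.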

Rattus norvegicus [31] = assay: Reduction of body weight in DIO rat assessed as weight change at 1 mg/kg, po after 18 hrs; format: functional; in short: as §7
Brain [32] = assay: Drug level in CD1 mouse brain at 100 mg/kg, po; format: ADME, organism-based; design: dose 100 mg/kg, route oral; settings: in vivo, read-out: Drug uptake
Brain [33] = assay: Drug level in Sprague-Dawley rat brain at 30 mg/kg, po; format: ADME, organism-based; design: dose 30 mg/kg, route oral; settings: in vivo, read-out: Drug uptake; in short: as §5
[34] = Half life in dog; format: ADME, organism-based, Canis lupus familiaris; settings: in vivo; in short: as §4
[35] = target: GABA-A receptor; agonist GABA site; assay: Partial agonist activity at human alpha-1-beta-3-gamma-2 GABAA receptor expressed in […] cells; format: functional, cell-based
In short: (§10)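 Whole-cell electrophysiology in Ltk cells expressing human α1β3γ2 GABA_A receptors. EC50 determined, and maximal efficacy expressed relative to the maximum GABA response.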

[36] = Bioavailability in rhesus monkey; format: ADME, organism-based, Macaca mulatta; settings: in vivo; in short: as §4
Mus musculus [37] = assay: Toxicity in CD1 mouse assessed as hyperactive response at 100 mg/kg, po; format: organism-based; design: dose 100 mg/kg, route oral; settings: in vivo
Plasma [38] = assay: Drug level in Sprague-Dawley rat plasma at 30 mg/kg, po; format: ADME, organism-based; design: dose 30 mg/kg, route oral; settings: in vivo, read-out: Drug uptake; in short: as §5
[39] = target: GABA-A receptor; alpha-1/beta-3/gamma-2 (Homo sapiens) (UniProt P14867+P18507+P28472); assay: Partial agonist activity at human alpha-1-beta-3-gamma-2 GABAA receptor expressed in […] cells at 3 uM; format: functional, cell-based; in short: as §10
[40] = Metabolic stability in rat bile assessed as compound recovery at 1 mg/kg; format: ADME, organism-based; design: dose 1 mg/kg; settings: read-out: Activity; in short: as §8
Rattus norvegicus [41] = assay: Reduction of body weight in rat at 1 mg/kg, po relative to control; format: functional; design: scale not given: the % may be the effect or the level left; in short: as §2
Mus musculus [42] = assay: Suppression of food intake in Cnr1+/+ C57BL/6 mouse at 1 mg/kg, po measured for 18 hrs by overnight food intake study; format: functional; in short: as §9

Chain of Cytochrome P450 3A4 (P08684 whole entry, canonical isoform): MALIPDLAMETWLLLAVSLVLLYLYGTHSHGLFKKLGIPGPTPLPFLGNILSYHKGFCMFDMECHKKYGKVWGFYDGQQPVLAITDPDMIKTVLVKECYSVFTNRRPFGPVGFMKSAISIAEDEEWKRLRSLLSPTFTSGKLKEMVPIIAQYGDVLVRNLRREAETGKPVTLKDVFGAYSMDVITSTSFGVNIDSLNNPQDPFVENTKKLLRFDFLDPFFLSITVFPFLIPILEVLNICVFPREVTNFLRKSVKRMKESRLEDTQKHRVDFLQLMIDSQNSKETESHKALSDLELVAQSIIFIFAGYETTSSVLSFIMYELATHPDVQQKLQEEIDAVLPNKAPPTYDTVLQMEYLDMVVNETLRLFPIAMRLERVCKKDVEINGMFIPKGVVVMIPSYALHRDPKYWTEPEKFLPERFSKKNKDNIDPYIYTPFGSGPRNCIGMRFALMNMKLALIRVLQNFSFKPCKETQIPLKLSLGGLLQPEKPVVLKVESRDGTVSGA

`CC(C)(O)C(=O)c1oc2nc(-c3ccccc3Cl)c(-c3ccc(Cl)cc3)cc2c1NC(=O)CO` showed an IC50 (Cytochrome P450 3A4) of 98 µM, an IC50 (Cytochrome P450 2D6) of 73 µM and an Activity (Rattus norvegicus [1]) of 24%. For the same compound, the concentration (Canis familiaris [2]) was 50000 nM, the IC50 (Cytochrome P450 1A2) was > 100 µM and the bioavailability [3] was 9%. For the same compound, the IC50 [4] was 6.6 µM, the clearance [5] was 33 mL/min/kg and the half-life [6] was 7.5 h. For the same compound, the Activity (Canis familiaris [7]) was “Non-toxic”, the concentration at 4 h [8] was 94 nM and the IC50 (Cytochrome P450 2C19) was 43 µM. For the same compound, the Activity (Rattus norvegicus [9]) was “Non-toxic”, the Kp at 4 h [10] was 0.64 and the Activity (Rattus norvegicus [11]) was “Active”. It also gave a clearance [12] of 2.1 mL/min/kg, an Activity (Rattus norvegicus [13]) of 24% and an Activity (Rattus norvegicus [14]) of 47%. It also gave a clearance [15] of 8.6 mL/min/kg, a concentration (Brain [16]) of 2300 nM and a dose excreted [17] of 5%. The IC50 (Cytochrome P450 2C9) was 17 µM, the Activity (Rattus norvegicus [18]) was -2 g and the concentration at 4 h [19] was 147 nM. For the same compound, the Activity (Canis familiaris [20]) was “Non-toxic”, the Activity (Canis familiaris [21]) was “Non-toxic” and the concentration (Plasma [22]) was 24000 nM. For the same compound, the Activity (Mus musculus [23]) was “Toxic”, the concentration (Plasma [24]) was 7000 nM and the half-life [25] was 17 h. For the same compound, the Activity (Rattus norvegicus [26]) was “inactive”, the Activity (Rattus norvegicus [27]) was “Active” and the IC50 [28] was 1.8 µM. For the same compound, the bioavailability [29] was 64%, the Activity (Mus musculus [30]) was -0.79 g and the Activity (Rattus norvegicus [31]) was -7 g. For the same compound, the concentration (Brain [32]) was 6500 nM, the concentration (Brain [33]) was 500 nM and the half-life [34] was 1.8 h. For the same compound, the EC50 [35] was 0.7 µM, the bioavailability [36] was 50% and the Activity (Mus musculus [37]) was “Toxic”. For the same compound, the concentration (Plasma [38]) was 500 nM, the Efficacy [39] was 18% and the dose excreted [40] was 87%. It also gave an Activity (Rattus norvegicus [41]) of 4.3% and an Activity (Mus musculus [42]) of 53%.
